Active and inactive are the calls of the source.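 How the source made its calls, unless noted: active means GFP response above 150% of the DMSO level; inconclusive means fewer than 70 events counted for a yeast strain; inactive means the rest.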

Assay [1] can be described thus: hit retest on RPL19A-GFP reporter strain – cell-based, S. cerevisiae, flow cytometry, cherry picks, mother/daughter gates, confirmation (AID 2270;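 active means GFP response below 50% of the DMSO control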). The settings on record: 3 h, at 10 µM, stronger effect = lower value, 100 = same GFP as DMSO wells. A general note: A flow cytometer gives signals particle by particle.
A short description of assay [2]: yeast TOR pathway reporter LAP4-GFP change – cell-based, cherry picks, flow cytometry, mother/daughter gates, confirmation (AID 2271;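 active means GFP response above 150% of the DMSO control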;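 further: ratio of sample to DMSO plate mean so 100% equals DMSO level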). The conditions noted are these: S. cerevisiae LAP4-GFP strain, 3 h, at 10 µM, stronger effect = higher value, 100 means same as DMSO control. In outline:
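Measured by: GFP by flow cytometry. Test system: GFP-fusion yeast strain. Input: yeast cells seeded at OD600 of 0.2. Timing: 30 °C, 3 h compound incubation, rotating. Buffer or medium: synthetic complete medium for yeast. Benchmarks: DMSO-only negative wells, rapamycin 400 ng/mL positive wells. Compound: 10 µM single dose.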

Assay [3] in a line: TOR pathway reporter MEP2-GFP, retest of hits – S. cerevisiae, flow cytometry GFP, cherry picks, confirmation (AID 2272;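 active means GFP response above 150% of the DMSO control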;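 further: ratio of well signal to plate DMSO mean so 100% equals DMSO level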). The conditions noted are these: S. cerevisiae MEP2-GFP strain, 3 h, at 10 µM, stronger effect = higher value.
Assay [4] can be described thus: yeast AGP1-GFP fluorescence change, single-dose – cell-based, flow cytometry, S. cerevisiae, cherry picks, confirmation (AID 2273).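 Further: median GFP channel fluorescence over the whole cell population gate.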 The settings on record: S. cerevisiae AGP1-GFP strain, 3 h, at 10 µM.
Assay [5] can be described thus: TOR pathway CIT2 reporter hit retest – S. cerevisiae, GFP fusion, cherry picks, mother/daughter gates, confirmation (AID 2274). The conditions noted are these: S. cerevisiae CIT2-GFP strain, flow cytometry, 3 h, at 10 µM, stronger effect = higher value.
[6] abbreviates: measured here: daughter cell gate.
[7] abbreviates: measured here: mother cell gate.
[8] abbreviates: measured here: daughter cell gate response.
Setting [9] is: measured here: mother cell gate response.

For the molecule `CC1(C)CC(=O)C(C(C2=C(O)CC(C)(C)CC2=O)c2cccs2)C(=O)C1` (stereo not drawn), the GFP response vs DMSO in assay [1] was 100% (inactive); in assay [1] (setting [6]), 103%; in assay [1] (setting [7]) it was 101%; in assay [3], 97.5% (inactive). Also, the GFP response relative to DMSO in assay [2] was 100% (inactive); in assay [2] (setting [8]) it was 102%; in assay [2] (setting [9]) it was 100%. Besides, the GFP response, % of DMSO in assay [4] was 94.3% (inactive); in assay [5], 101% (inactive); in assay [5] (setting [6]), 102%; in assay [5] (setting [7]), 99.1%.

On to `CCCCN(CC)S(=O)(=O)c1ccc(C(=O)Nc2nnc(COC)o2)cc1`, for which the GFP response vs DMSO was 96.6% (inactive) in assay [1], 96.7% in assay [1] (setting [6]), 98.1% in assay [1] (setting [7]) and 97.5% (inactive) in assay [3]. Moreover, the results for the GFP response relative to DMSO in assay [2], in assay [2] (setting [8]) and in assay [2] (setting [9]) were 100% (inactive), 99.3% and 99.5%, respectively. For the same molecule, the GFP response, % of DMSO is 103% (inactive) in assay [4], 102% (inactive) in assay [5], 100% in assay [5] (setting [6]) and 101% in assay [5] (setting [7]).

As for `O=C(COc1ccc(F)cc1Cl)Nc1nc(-c2ccccn2)cs1`, the GFP response vs DMSO in assay [1] is 98% (inactive); in assay [1] (setting [6]), 94.7%; in assay [1] (setting [7]), 97.1%; in assay [3], 110% (inactive). The values for the GFP response relative to DMSO in assay [2], in assay [2] (setting [8]) and in assay [2] (setting [9]) were 132% (inactive), 132% and 137%, respectively. The GFP response, % of DMSO in assay [4] is 98.8% (inactive); in assay [5] it was 94.4% (inactive); in assay [5] (setting [6]), 97.6%; in assay [5] (setting [7]) it was 89.3%.

Take `Cc1nc2ccccc2n2c(O)c(CC(=O)O)cc12`: the GFP response vs DMSO in assay [1] was 98.7% (inactive); in assay [1] (setting [6]), 98.5%; in assay [1] (setting [7]), 99.3%; in assay [3], 102% (inactive). Also, the GFP response relative to DMSO was 103% (inactive) in assay [2], 96.5% in assay [2] (setting [8]) and 99.5% in assay [2] (setting [9]). Also, the GFP response, % of DMSO in assay [4] is 98.9% (inactive); in assay [5], 92.1% (inactive); in assay [5] (setting [6]) it was 96.4%; in assay [5] (setting [7]), 85.1%.

For `O=[N+]([O-])c1ccc(Sc2nc3ccccc3o2)c([N+](=O)[O-])c1`, the GFP response vs DMSO in assay [1] was 93.5% (inactive); in assay [1] (setting [6]), 93.4%; in assay [1] (setting [7]), 92%; in assay [3], 114% (inactive). Further, the results for the GFP response relative to DMSO in assay [2], in assay [2] (setting [8]) and in assay [2] (setting [9]) were 157% (active), 151% and 158%, respectively. Besides, the GFP response, % of DMSO in assay [4] is 96% (inactive); in assay [5], 108% (inactive); in assay [5] (setting [6]), 109%; in assay [5] (setting [7]), 100%.

Turning to `CC(=O)c1ccc(NC(=O)CN2CCC(NC(=O)C3CCCCC3)CC2)cc1`, the GFP response vs DMSO was 102% (inactive) in assay [1], 102% in assay [1] (setting [6]), 103% in assay [1] (setting [7]) and 104% (inactive) in assay [3]. For the same molecule, the GFP response relative to DMSO is 98.8% (inactive) in assay [2], 97.9% in assay [2] (setting [8]) and 99.5% in assay [2] (setting [9]). Also, the GFP response, % of DMSO in assay [4] is 95.6% (inactive); in assay [5], 96.4% (inactive); in assay [5] (setting [6]), 98.3%; in assay [5] (setting [7]), 95.6%.

With `CCCn1c(=O)c(C(=O)NCc2ccc(OC)c(OC)c2)c(O)c2ccccc21`, the GFP response vs DMSO in assay [1] was 98% (inactive); in assay [1] (setting [6]), 97.6%; in assay [1] (setting [7]), 97.6%; in assay [3] it was 107% (inactive). For the same molecule, the GFP response relative to DMSO in assay [2] was 102% (inactive); in assay [2] (setting [8]), 102%; in assay [2] (setting [9]), 103%. Besides, the GFP response, % of DMSO was 95% (inactive) in assay [4], 101% (inactive) in assay [5], 97.2% in assay [5] (setting [6]) and 101% in assay [5] (setting [7]).

Consider `O=C(Nc1nc(-c2ccc(Cl)cc2)cs1)c1cccnc1`, for which the GFP response vs DMSO in assay [1] was 96.8% (inactive); in assay [1] (setting [6]), 87.8%; in assay [1] (setting [7]) it was 98.3%; in assay [3], 99% (inactive). Moreover, the GFP response relative to DMSO in assay [2] is 105% (inactive); in assay [2] (setting [8]), 101%; in assay [2] (setting [9]), 104%. For the same molecule, the GFP response, % of DMSO was 99.4% (inactive) in assay [4], 95.9% (inactive) in assay [5], 93.8% in assay [5] (setting [6]) and 95.6% in assay [5] (setting [7]).

With `Cn1nnnc1N=N/C(=N/Nc1ccccc1)c1ccccc1`, the GFP response vs DMSO in assay [1] was 97.6% (inactive); in assay [1] (setting [6]), 96.1%; in assay [1] (setting [7]), 97.3%; in assay [3], 94.7% (inactive). For the same molecule, the results for the GFP response relative to DMSO in assay [2], in assay [2] (setting [8]) and in assay [2] (setting [9]) were 110% (inactive), 107% and 115%, respectively. In addition, the GFP response, % of DMSO was 89.5% (inactive) in assay [4], 87.2% (inactive) in assay [5], 88.4% in assay [5] (setting [6]) and 85.8% in assay [5] (setting [7]).

Take `CCCn1c(=O)c(C(=O)Nc2ccccc2)c(O)c2ccccc21`: the GFP response vs DMSO is 96.7% (inactive) in assay [1], 96.4% in assay [1] (setting [6]), 95.6% in assay [1] (setting [7]) and 99.3% (inactive) in assay [3]. The GFP response relative to DMSO is 100% (inactive) in assay [2], 97.5% in assay [2] (setting [8]) and 98.4% in assay [2] (setting [9]). The GFP response, % of DMSO is 96.6% (inactive) in assay [4], 98.6% (inactive) in assay [5], 95.8% in assay [5] (setting [6]) and 97.1% in assay [5] (setting [7]).

Turning to `Cc1ccc(-c2ccc(/C=N/NC(N)=S)o2)cc1`, the GFP response vs DMSO was 98.6% (inactive) in assay [1], 95% in assay [1] (setting [6]), 98.7% in assay [1] (setting [7]) and 102% (inactive) in assay [3]. Moreover, the GFP response relative to DMSO is 112% (inactive) in assay [2], 113% in assay [2] (setting [8]) and 115% in assay [2] (setting [9]). The GFP response, % of DMSO in assay [4] is 91.9% (inactive); in assay [5] it was 97.8% (inactive); in assay [5] (setting [6]) it was 94.8%; in assay [5] (setting [7]), 96.6%.

`COc1cccc2c1Oc1ncccc1N(C(=O)CCC(=O)NCc1cccc(C)c1)C2`: the GFP response vs DMSO was 98.4% (inactive) in assay [1], 98.6% in assay [1] (setting [6]), 99.2% in assay [1] (setting [7]) and 100% (inactive) in assay [3]. In addition, the GFP response relative to DMSO in assay [2] was 97.9% (inactive); in assay [2] (setting [8]), 97.6%; in assay [2] (setting [9]) it was 98.3%. Also, the GFP response, % of DMSO in assay [4] is 97.6% (inactive); in assay [5] it was 105% (inactive); in assay [5] (setting [6]), 106%; in assay [5] (setting [7]), 104%.

As to `COc1ccccc1NC(=O)Cn1nnc(-c2ccccc2NC(=O)c2ccco2)n1`, the GFP response vs DMSO in assay [1] was 95.9% (inactive); in assay [1] (setting [6]) it was 96.1%; in assay [1] (setting [7]) it was 96.6%; in assay [3] it was 100% (inactive). Besides, the GFP response relative to DMSO in assay [2] was 85.4% (inactive); in assay [2] (setting [8]), 87.9%; in assay [2] (setting [9]), 89%. Further, the GFP response, % of DMSO in assay [4] is 95.4% (inactive); in assay [5] it was 99.1% (inactive); in assay [5] (setting [6]) it was 98.1%; in assay [5] (setting [7]), 99.8%.

Values taken from PubChem BioAssay.
